Data taken from ChEMBL document CHEMBL4152330, “Arylamino containing hydroxamic acids as potent urease inhibitors for the treatment of Helicobacter pylori infection” (Eur J Med Chem, 2018).
The source made the active and inactive calls. No cut-off for these calls is given here.

Tests used:
[1] = biological target: T1, Urease subunit alpha/Urease subunit beta (Helicobacter pylori (strain ATCC 700392 / 26695) (Campylobacterpylori), UniProt P69996); assay: Inhibition of Helicobacter pylori ATCC 43504 urease assessed as reduction in ammonia production preincubated for 1.5 hrs under cell free condition by indophenol method; type: protein-complex assay, Helicobacter pylori NCTC 11637 = CCUG 17874 = ATCC 43504
Method in brief: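 Crude urease from sonicated ATCC 43504 cells (grown microaerobically in Brucella broth with 10% sheep blood), desalted on Sephadex G-25 and stored in 50% glycerol at 4 °C. Enzyme (10U) pre-incubated with test compound 1.5 h at room temperature. Ammonia production read by Weatherburn indophenol method.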

[2] = biological target: T2, Urease subunit alpha/Urease subunit beta (Helicobacter pylori (strain ATCC 700392 / 26695) (Campylobacterpylori)) (UniProt P69996+P14916); assay: Ratio of IC50 for Helicobacter pylori ATCC 43504 urease under cell free condition to IC50 for urease in intact Helicobacter pylori ATCC 43504; type: protein-complex assay; details: Helicobacter pylori NCTC 11637 = CCUG 17874 = ATCC 43504
Method in brief: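 Cell-free arm: desalted crude H. pylori urease lysate (10 U) was preincubated with compound for 1.5 h at room temperature. Intact-cell arm: the same set-up with H. pylori cell suspension (4.0 × 10^7 CFU/mL) in place of the enzyme. Ammonia was measured by the indophenol method in both arms.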

[3] = biological target: T1, Urease subunit alpha/Urease subunit beta; assay: Inhibition of urease in Helicobacter pylori ATCC 43504 assessed as reduction in ammonia production preincubated for 1.5 hrs by indophenol method; type: protein-complex assay, Helicobacter pylori NCTC 11637 = CCUG 17874 = ATCC 43504
Method in brief: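 Crude urease was prepared from H. pylori harvested from broth, PBS-washed, frozen at -80 °C, sonicated with protease inhibitors, centrifuged, desalted on Sephadex G-25 and stored in 50% glycerol at 4 °C. Enzyme (10 U) was preincubated with test compound for 1.5 h at room temperature. Ammonia production was read by the Weatherburn indophenol method.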

[4] = biological target: T2, Urease subunit alpha/Urease subunit beta (Helicobacter pylori (strain ATCC 700392 / 26695) (Campylobacterpylori)); assay: Potency index, ratio of AHA IC50 to compound IC50 for Helicobacter pylori ATCC 43504 urease assessed as reduction in ammonia production preincubated for 1.5 hrs under cell free condition by indophenol method; type: protein-complex assay; details: Helicobacter pylori NCTC 11637 = CCUG 17874 = ATCC 43504
Helicobacter pylori [5] = assay: Antibacterial activity against Helicobacter pylori ATCC 43504 infected in Kunming mouse assessed as bacterial eradication at 32 mg/kg, po bid treated for 14 days relative to control; type: functional, NCTC 11637 = CCUG 17874 = ATCC 43504
Method in brief: (§1)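 Mice (18–22 g) fasted 4 h, then given 0.2 mol/L NaHCO3 intragastrically. Fifteen min later they were inoculated intragastrically with H. pylori (1 × 10^9 cfu/mL), once daily for a week. Three weeks later mice were randomized (n=13/group). Compound in 0.5% CMC-Na was given intragastrically at 8:00 and 18:00 daily for 14 days. Eradication was compared with an untreated infected model group.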

Helicobacter pylori [6] = assay: Antibacterial activity against Helicobacter pylori ATCC 43504 infected in Kunming mouse assessed as reduction in gastric mucosa injury in mouse stomach at 32 mg/kg, po bid treated for 14 days by hematoxylin and eosin staining based assay; type: functional, organism-based; details: NCTC 11637 = CCUG 17874 = ATCC 43504
Method in brief: (§2)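 KM mice (18–22 g) were pretreated with NaHCO3 and infected intragastrically with H. pylori (1 × 10^9 cfu/mL) daily for one week. After three weeks, groups (n=13) received compound in 0.5% CMC-Na intragastrically b.i.d. for 14 days. Part of each stomach was fixed in 4% paraformaldehyde, paraffin-embedded and cut at 3.0 µm to assess gastric mucosal lesions against an untreated infected model.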

Helicobacter pylori [7] = assay: Antibacterial activity against Helicobacter pylori ATCC 43504 infected in Kunming mouse assessed as bacterial eradication at 64 mg/kg, po bid treated for 14 days relative to control; type: functional, NCTC 11637 = CCUG 17874 = ATCC 43504; method in brief: as §1
Helicobacter pylori [8] = assay: Antibacterial activity against Helicobacter pylori ATCC 43504 infected in Kunming mouse assessed as bacterial eradication at 16 mg/kg, po bid treated for 14 days relative to control; type: functional, NCTC 11637 = CCUG 17874 = ATCC 43504; method in brief: as §1
[9] = Acute toxicity in po dosed Kunming mouse assessed as induction of mortality administered as single dose and measured after 14 days; type: organism-based; details: in vivo
Method in brief: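 Male and female adult KM mice, 18–22 g, n=10 per group. Single intragastric dose of 500, 1000, 2000, 3000 or 5000 mg/kg in 0.5% CMC-Na, 200 μL per mouse; controls received vehicle alone. Mortality recorded over 14 days. LD50 estimated by probit analysis.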

[10] = biological target: T1, Urease subunit alpha/Urease subunit beta; assay: Mixed type non-competitive inhibition of urease in Helicobacter pylori ATCC 43504 assessed as enzyme-substrate-inhibitor complex constant preincubated for 1.5 hrs by indophenol method; type: protein-complex assay, Helicobacter pylori NCTC 11637 = CCUG 17874 = ATCC 43504
Method in brief: (§3)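 Crude H. pylori ATCC 43504 urease with compound pre-incubated 1.5 h at room temperature, then ammonia production velocity measured by indophenol method across a urea concentration gradient at each fixed inhibitor concentration. V–[S] data fitted nonlinearly to assign inhibition type. Fitting constants plotted linearly against [I]; Ki and K'i taken from X-axis intercepts. Triplicate.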

[11] = biological target: T1, Urease subunit alpha/Urease subunit beta; assay: Mixed type non-competitive inhibition of urease in Helicobacter pylori ATCC 43504 assessed as reduction in ammonia production preincubated for 1.5 hrs by indophenol method; type: protein-complex assay, Helicobacter pylori NCTC 11637 = CCUG 17874 = ATCC 43504; method in brief: as §3
Helicobacter pylori [12] = assay: Antibacterial activity against Helicobacter pylori ATCC 43504 infected in Kunming mouse assessed as reduction in gastric mucosa injury in mouse stomach at 16 mg/kg, po bid treated for 14 days by hematoxylin and eosin staining based assay; type: functional, organism-based; details: NCTC 11637 = CCUG 17874 = ATCC 43504; method in brief: as §2
Helicobacter pylori [13] = assay: Antibacterial activity against Helicobacter pylori ATCC 43504 infected in Kunming mouse assessed as bacterial eradication at 128 mg/kg, po bid treated for 14 days relative to control; type: functional, NCTC 11637 = CCUG 17874 = ATCC 43504; method in brief: as §1

T1 sequence (P69996 whole entry): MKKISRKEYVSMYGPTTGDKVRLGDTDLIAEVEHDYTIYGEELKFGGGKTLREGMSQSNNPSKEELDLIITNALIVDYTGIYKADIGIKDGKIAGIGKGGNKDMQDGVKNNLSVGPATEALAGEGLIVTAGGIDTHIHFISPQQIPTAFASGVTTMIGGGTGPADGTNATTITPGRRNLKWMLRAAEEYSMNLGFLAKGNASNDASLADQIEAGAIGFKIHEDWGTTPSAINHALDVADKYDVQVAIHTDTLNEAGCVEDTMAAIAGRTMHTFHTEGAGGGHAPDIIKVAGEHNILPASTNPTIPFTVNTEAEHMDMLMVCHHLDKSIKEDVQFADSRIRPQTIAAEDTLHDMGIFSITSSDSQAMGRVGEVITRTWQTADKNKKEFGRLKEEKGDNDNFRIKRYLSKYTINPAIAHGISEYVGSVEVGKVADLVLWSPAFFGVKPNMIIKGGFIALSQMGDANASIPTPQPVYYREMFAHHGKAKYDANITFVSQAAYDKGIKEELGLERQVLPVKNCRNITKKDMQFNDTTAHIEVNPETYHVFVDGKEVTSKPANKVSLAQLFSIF
T1 sequence (P14916 whole entry, further chain): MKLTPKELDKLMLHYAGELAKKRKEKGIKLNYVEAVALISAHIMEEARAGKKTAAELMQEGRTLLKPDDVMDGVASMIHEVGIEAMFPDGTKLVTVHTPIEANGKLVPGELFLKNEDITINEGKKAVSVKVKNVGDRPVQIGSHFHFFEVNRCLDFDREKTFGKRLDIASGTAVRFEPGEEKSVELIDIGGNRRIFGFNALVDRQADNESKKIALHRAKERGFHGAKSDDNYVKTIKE
T2 sequence (P14916 whole entry, looked up): as the sequence (P14916 whole entry, further chain) above
T2 sequence (P69996 whole entry, looked up): as the sequence (P69996 whole entry) above

Row | SMILES | IC50 [1] [µM] | Ratio IC50 [2] | other results
1 | Cc1cc(C)cc(NCCC(=O)NO)c1 | 2.93 | 46 to 110 | 
2 | O=C(CCNc1ccccc1)NO | 1.22 | 46 to 110 | 
3 | COc1ccccc1NCCC(=O)NO | 1.64 | 46 to 110 | 
4 | O=C(CNc1cccc(Cl)c1Cl)NO | 14.8 | 46 to 110 | 
5 | O=C(CCNc1cccc(Cl)c1Cl)NO | 3.83 | 46 to 110 | 
6 | O=C(CCNc1c(Cl)cccc1Cl)NO | 25 | 46 to 110 | 
7 | O=C(CCNc1ccc(Cl)c(Cl)c1)NO | 0.71 | 46 to 110 | IC50 [3]: 38.9 µM
8 | O=C(CNc1cccc(Br)c1)NO | 0.86 | 46 to 110 | Ratio IC50 [4]: 2 to 24; IC50 [3]: 48.1 µM
9 | O=C(CNc1ccccc1Br)NO | 12.3 | 46 to 110 | Ratio IC50 [4]: 2 to 24
10 | COc1ccccc1NCC(=O)NO | 152 | 46 to 110 | 
11 | O=C(CNc1ccc(F)cc1)NO | 7.41 | 46 to 110 | 
12 | O=C(CNc1c(Cl)cccc1Cl)NO | 191 | 46 to 110 | 
13 | O=C(CNc1ccc(Br)cc1)NO | 2.01 | 46 to 110 | Ratio IC50 [4]: 2 to 24
14 | O=C(CNc1ccc(Cl)cc1Cl)NO | 66.1 | 46 to 110 | 
15 | O=C(CNc1cc(Cl)ccc1Cl)NO | 1.64 | 46 to 110 | 
16 | O=C(CNc1cccc([N+](=O)[O-])c1)NO | 8.21 | 46 to 110 | 
17 | O=C(CCNc1ccccc1Br)NO | 0.13 | 46 to 110 | IC50 [3]: 14.5 µM
18 | O=C(CNc1ccc(Cl)cc1)NO | 2.47 | 46 to 110 | 
19 | O=C(CCN1CCCc2ccccc21)NO | 21.1 | 46 to 110 | 
20 | O=C(CCNc1cc(F)cc(F)c1)NO | 1.52 | 46 to 110 | 
21 | O=C(CN1CCCc2ccccc21)NO | 71.1 | 46 to 110 | 

Row | SMILES | IC50 [1] [µM] | Ratio IC50 [2] | other results
22 | O=C(CCNc1ccc(F)cc1)NO | 0.18 | 46 to 110 | IC50 [3]: 17.9 µM
23 | O=C(CCNc1cccc([N+](=O)[O-])c1)NO | 5.1 | 46 to 110 | 
24 | O=C(CCNc1ccc([N+](=O)[O-])cc1)NO | 1.23 | 46 to 110 | 
25 | CC(=O)NO [ACETOHYDROXAMIC ACID] |  | 46 to 110 | Activity (Helicobacter pylori [5]): 44.4%; IC50 [3]: 172 µM; Activity (Helicobacter pylori [6]): Active
26 | O=C(CCNc1ccccc1[N+](=O)[O-])NO | 10.5 | 46 to 110 | 
27 | O=C(CCNc1ccc(Cl)cc1Cl)NO | 0.018 | 46 to 110 | Activity (Helicobacter pylori [7]): 100%; Ratio IC50 [4]: > 1500; Activity (Helicobacter pylori [8]): 92.3%; LD50 at 336 h [9]: 3130 mg/kg; Ki [10]: 0.0602 µM; Ki [11]: 0.442 µM; Activity (Helicobacter pylori [5]): 100%; IC50 [3]: 0.14 µM; Activity (Helicobacter pylori [6]): Active; Activity (Helicobacter pylori [12]): Active
28 | COc1ccc(NCC(=O)NO)cc1 | 69.8 | 46 to 110 | 
29 | O=C(CCNc1ccccc1Cl)NO | 0.055 | 46 to 110 | Activity (Helicobacter pylori [7]): 92.3%; LD50 at 336 h [9]: 3350 mg/kg; Activity (Helicobacter pylori [13]): 100%; Activity (Helicobacter pylori [5]): 84.6%; IC50 [3]: 5.91 µM; Activity (Helicobacter pylori [6]): Active
30 | O=C(CNc1cc(Cl)cc(Cl)c1)NO | 0.13 | 46 to 110 | Ki [10]: 0.315 µM; Ki [11]: 1.66 µM; IC50 [3]: 16.9 µM
31 | O=C(CCNc1cc(Cl)cc(Cl)c1)NO | 0.043 | 46 to 110 | Activity (Helicobacter pylori [7]): 100%; LD50 at 336 h [9]: 2980 mg/kg; Ki [10]: 0.153 µM; Activity (Helicobacter pylori [13]): 100%; Ki [11]: 1.57 µM; Activity (Helicobacter pylori [5]): 92.3%; IC50 [3]: 3.9 µM; Activity (Helicobacter pylori [6]): Active
32 | COc1cccc(NCC(=O)NO)c1 | 21.8 | 46 to 110 | 
33 | O=C(CNc1ccc(Cl)c(Cl)c1)NO | 0.76 | 46 to 110 | IC50 [3]: 41.6 µM
34 | COc1cc(NCC(=O)NO)cc(OC)c1 | 2.28 | 46 to 110 | 
35 | O=C(CCNc1cc(Cl)ccc1Cl)NO | 0.45 | 46 to 110 | IC50 [3]: 29.5 µM
36 | O=C(CNc1cc(F)cc(F)c1)NO | 5.11 | 46 to 110 | 
37 | O=C(CNc1ccccc1)NO | 4.67 | 46 to 110 | 
38 | Cc1cc(C)cc(NCC(=O)NO)c1 | 2.12 | 46 to 110 | 
39 | O=C(CNc1ccccc1Cl)NO | 58.9 | 46 to 110 | 
40 | O=C(CNc1cccc(Cl)c1)NO | 1.15 | 46 to 110 | 
41 | Cc1ccc(NCC(=O)NO)cc1 | 3.91 | 46 to 110 | 
